Test results taken from PubChem BioAssay.
The source made the active and inactive calls.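 Rule for the calls, unless noted: active = GFP response above 150% of the DMSO level; inconclusive = fewer than 70 events counted for a yeast strain; inactive = the rest.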

Legend:
[1] = RPL19A-GFP modulators, yeast TOR pathway, confirmation, cell-based, S. cerevisiae, flow cytometry, cherry picks, mother/daughter gates (AID 2270;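 active = GFP response below 50% of the DMSO control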); settings: S. cerevisiae RPL19A-GFP strain, 3 h, at 10 µM, stronger effect = lower value, 100 = same GFP as DMSO wells
[2] = LAP4-GFP expression modulators in yeast, confirmation, cell-based, cherry picks, flow cytometry, mother/daughter gates (AID 2271;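 active = GFP response above 150% of the DMSO control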;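 note: ratio of sample to DMSO plate mean so 100% equals DMSO level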); settings: S. cerevisiae LAP4-GFP strain, 3 h, at 10 µM, stronger effect = higher value, 100 means same as DMSO control
Method in brief: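 System – GFP-fusion yeast strain · Amount – 0.2 OD600 cells · Buffer or medium – SC growth medium · Dosing – single test-compound dose, 10 µM final · Schedule – 3 h treatment at 30 °C with rotation · Detection – GFP by flow cytometry · Read-out – per-gate (all, mother, daughter) GFP response vs DMSO · Benchmarks – positive rapamycin (400 ng/mL), negative DMSO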

[3] = modulators of MEP2-GFP levels in yeast, confirmation, S. cerevisiae, flow cytometry GFP, cherry picks (AID 2272;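 active = GFP response above 150% of the DMSO control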;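 note: ratio of well signal to plate DMSO mean so 100% equals DMSO level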); settings: S. cerevisiae MEP2-GFP strain, 3 h, at 10 µM, stronger effect = higher value
[4] = AGP1-GFP expression modulators, hit retest, confirmation, cell-based, flow cytometry, S. cerevisiae, cherry picks (AID 2273);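 note: median GFP channel fluorescence over the whole cell population gate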; settings: S. cerevisiae AGP1-GFP strain, 3 h, at 10 µM
[5] = modulators of CIT2-GFP expression in yeast, confirmation, S. cerevisiae, GFP fusion, cherry picks, mother/daughter gates (AID 2274); settings: S. cerevisiae CIT2-GFP strain, flow cytometry, 3 h, at 10 µM, stronger effect = higher value
[6] = measured here: daughter cell gate
[7] = measured here: mother cell gate
[8] = measured here: daughter cell gate response
[9] = measured here: mother cell gate response

SMILES | GFP response vs DMSO [1] | GFP response vs DMSO [1, 6] | GFP response vs DMSO [1, 7] | GFP response relative to DMSO [2] | GFP response relative to DMSO [2, 8] | GFP response relative to DMSO [2, 9] | GFP response vs DMSO [3] | GFP response, % of DMSO [4] | GFP response, % of DMSO [5] | GFP response, % of DMSO [5, 6] | GFP response, % of DMSO [5, 7]
Cc1noc(/C=C/c2cccnc2)c1[N+](=O)[O-] | 105% (inactive) | 104% | 103% | 120% (inactive) | 117% | 124% | 104% (inactive) | 92.4% (inactive) | 92.6% (inactive) | 94.8% | 89.1%
O=C(OCC(=O)N1CCN(C(=O)c2ccco2)CC1)c1cc(-c2ccc(Cl)c(Cl)c2Cl)nc2ccccc12 | 90.1% (inactive) | 89.1% | 89% | 97.9% (inactive) | 99.2% | 104% | 117% (inactive) | 116% (inactive) | 115% (inactive) | 105% | 107%
O=C(NCC(=O)N1CCCC1)c1cccs1 | 99.8% (inactive) | 99.6% | 100% | 99.2% (inactive) | 97.6% | 98.3% | 100% (inactive) | 97.2% (inactive) | 104% (inactive) | 105% | 104%
Cc1ccc(-c2noc(CCC(=O)Nc3ccccc3C)n2)cc1 | 98% (inactive) | 97% | 96.5% | 111% (inactive) | 104% | 112% | 106% (inactive) | 100% (inactive) | 100% (inactive) | 101% | 98.2%
Cc1cccc(NC(=O)CCCN2C(=O)c3cccc4cccc(c34)C2=O)c1 | 101% (inactive) | 96.9% | 100% | 94.4% (inactive) | 95.9% | 94.1% | 99% (inactive) | 98.8% (inactive) | 98.8% (inactive) | 97.4% | 99.3%
CCOC(=O)C1C(=O)C=C(c2ccc(C)cc2)CC1c1ccco1 (stereo not given) | 99.9% (inactive) | 97.8% | 101% | 109% (inactive) | 103% | 112% | 102% (inactive) | 102% (inactive) | 95.2% (inactive) | 91.5% | 96.6%
O=C(Nc1nc(-c2ccccn2)cs1)c1cc2ccccc2o1 | 97.4% (inactive) | 96.7% | 83.7% | 285% (active) | 163% | 215% | 129% (inactive) | 120% (inactive) | 124% (inactive) | 104% | 91%
C/C(=N\NC(=O)c1cccc(Br)c1)c1ccccn1 | 108% (inactive) | 97.6% | 102% | 163% (active) | 149% | 166% | 122% (inactive) | 97.3% (inactive) | 108% (inactive) | 101% | 101%
CCOc1c(Br)ccc2c1sc1nc[nH]c(=O)c12 | 101% (inactive) | 99.8% | 100% | 105% (inactive) | 99% | 108% | 103% (inactive) | 99.1% (inactive) | 100% (inactive) | 97.6% | 100%
O=S(=O)(c1ccc(C2CCCCC2)cc1)N1CCOCC1 | 92.4% (inactive) | 92.7% | 90.1% | 102% (inactive) | 97.5% | 105% | 105% (inactive) | 102% (inactive) | 100% (inactive) | 93.8% | 101%
Cc1c(N2C(=O)/C(=C\c3ccccc3O)SC2=S)c(=O)n(-c2ccccc2)n1C | 101% (inactive) | 96% | 98.3% | 134% (inactive) | 130% | 137% | 102% (inactive) | 93.2% (inactive) | 105% (inactive) | 109% | 95.6%
COc1cc(NC(=O)c2cccs2)ccc1NC(=O)c1cc2ccccc2o1 | 97% (inactive) | 96.9% | 98.7% | 96.7% (inactive) | 99.2% | 95.1% | 100% (inactive) | 99.9% (inactive) | 101% (inactive) | 101% | 101%
Cc1ccc(C2=NN(S(C)(=O)=O)C(c3ccc4c(c3)OCO4)C2)cc1 (stereo not given) | 101% (inactive) | 99.6% | 102% | 116% (inactive) | 115% | 115% | 141% (inactive) | 103% (inactive) | 129% (inactive) | 130% | 119%
CCn1c(=O)c(C(=O)NCc2ccc(OC)cc2)c(O)c2ccccc21 | 98.5% (inactive) | 99.5% | 98.4% | 97.7% (inactive) | 102% | 97.4% | 106% (inactive) | 100% (inactive) | 101% (inactive) | 101% | 100%
O=C(NN1C(=O)/C(=C\c2ccc(O)c([N+](=O)[O-])c2)SC1=S)c1ccccc1Cl | 97.4% (inactive) | 95.9% | 95.8% | 126% (inactive) | 106% | 129% | 123% (inactive) | 69.8% (inactive) | 107% (inactive) | 99.1% | 106%
